Data set [1] is described as follows: Oral bioavailability in BALB/c mouse at 10 mg/kg. The note with it: in vivo. It is filed as ADME, organism-based. The essentials: (§1)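 Male BALB/c mice (20-25 g), fasted overnight. IV bolus 5 mg/kg in 20% NMP/35% PEG 400/10% PG/35% water; oral gavage 10 mg/kg in PEG 400. Retro-orbital blood at 0.05 (iv only), 0.25, 0.5, 1, 3, 6, 8 and 24 h; three mice per time point, giving a composite profile. Plasma analysed by LC/MS/MS.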

Data set [2] in a line: Cmax in BALB/c mouse at 5 mg/kg, iv and 10 mg/kg, po. It is filed as ADME, organism-based. The note with it: in vivo. The essentials: as §1
Data set [3] is described as follows: Permeability of the compound in human Caco-2 cells. It is filed as ADME, cell-based. The note with it: read-out: permeability. On the technique in general: Caco-2 cells form a polarised layer with tight junctions and transporters.
Data set [4] relates to Hepatocyte. As to the kind of experiment: Metabolic stability in human hepatocytes assessed as metabolic rate per million cells. It is filed as ADME, cell-based.
Data set [5] in a line: Tmax in BALB/c mouse at 5 mg/kg, iv and 10 mg/kg, po. It is filed as ADME, organism-based. The note with it: in vivo. In a few lines: as §1
A short description of data set [6]: Half life in BALB/c mouse at 5 mg/kg, iv and 10 mg/kg, po. It is filed as ADME, organism-based. Conditions: in vivo. In a few lines: as §1
A short description of data set [7]: Mean residence time in BALB/c mouse at 5 mg/kg, iv and 10 mg/kg, po. The note with it: in vivo. It is filed as ADME, organism-based. In a few lines: as §1
A short description of data set [8]: Clearance in BALB/c mouse at 5 mg/kg, iv and 10 mg/kg, po. It is filed as ADME, organism-based. Conditions: in vivo. The essentials: as §1
Data set [9] in a line: Volume of distribution at steady state in BALB/c mouse at 5 mg/kg, iv and 10 mg/kg, po. It is filed as ADME, organism-based. The note with it: in vivo, read-out: Vdss. The essentials:
as §1

Data set [10] can be described thus: AUC (0 to 8 hrs) in BALB/c mouse at 5 mg/kg, iv and 10 mg/kg, po. It is filed as ADME, organism-based. The note with it: plasma. The essentials: as §1
Data set [11] in a line: Oral bioavailability in Sprague-Dawley rat at 10 mg/kg. It is filed as ADME, organism-based. The note with it: in vivo. The essentials:
(§2)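 Male Sprague-Dawley rats (250-300 g), fasted overnight. IV bolus 2.5 mg/kg in 25% NMP/33% PEG 400/9% PG/33% water; oral gavage 10 mg/kg in PEG 400. Blood sampled at 0.05 (iv only), 0.25, 0.5, 1, 3, 6, 8 and 24 h post dose; composite profile. Plasma stored at -20 °C, then analysed by LC/MS/MS.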

Data set [12] is described as follows: Cmax in Sprague-Dawley rat at 2.5 mg/kg, iv and 10 mg/kg, po. It is filed as ADME, organism-based. The note with it: in vivo. The essentials:
as §2

Data set [13] in a line: Tmax in Sprague-Dawley rat at 2.5 mg/kg, iv and 10 mg/kg, po. It is filed as ADME, organism-based. Conditions: in vivo. The essentials:
as §2

Data set [14] can be described thus: Half life in Sprague-Dawley rat at 2.5 mg/kg, iv and 10 mg/kg, po. It is filed as ADME, organism-based. Conditions: in vivo. The essentials:
as §2

Data set [15] in a line: Mean residence time in Sprague-Dawley rat at 2.5 mg/kg, iv and 10 mg/kg, po. Conditions: in vivo. It is filed as ADME, organism-based. In a few lines:
as §2

Data set [16] in a line: Clearance in Sprague-Dawley rat at 2.5 mg/kg, iv and 10 mg/kg, po. It is filed as ADME, organism-based. Conditions: in vivo. In a few lines: as §2
Data set [17] can be described thus: Volume of distribution at steady state in Sprague-Dawley rat at 2.5 mg/kg, iv and 10 mg/kg, po. It is filed as ADME, organism-based. Conditions: in vivo, read-out: Vdss. The essentials:
as §2

Data set [18] can be described thus: AUC (0 to 24 hrs) in Sprague-Dawley rat at 2.5 mg/kg, iv and 10 mg/kg, po. It is filed as ADME, organism-based. The note with it: plasma. In a few lines: as §2
Data set [19] can be described thus: Metabolic stability in mouse liver microsomes assessed as metabolic rate. It is filed as ADME, Microsome. (In general: Liver microsomes are a subcellular fraction often used to study metabolism.)
For data set [20], the system named is Liver microsomes. As to the kind of experiment: Metabolic stability in rat liver microsomes assessed as metabolic rate. It is filed as ADME, Microsome.
For data set [21], the system named is Liver microsomes. As to the kind of experiment: Metabolic stability in human liver microsomes assessed as metabolic rate. It is filed as ADME, Microsome.
Data set [22] can be described thus: Metabolic stability in mouse hepatocytes assessed as metabolic rate per million cells. It is filed as ADME, cell-based, Hepatocyte.
Data set [23] concerns Hepatocyte. As to the kind of experiment: Metabolic stability in rat hepatocytes assessed as metabolic rate per million cells. It is filed as ADME, cell-based.

As for `CCCNC(=O)c1cn2ncnc(Nc3cc(C(=O)NC4CC4)ccc3C)c2c1C` [BMS-582949], the bioavailability (commonly dose-corrected exposure relative to a reference, in per cent) is 90% in data set [1] and 60% in data set [11]. Besides, the Cmax (commonly the highest concentration seen after dosing) was determined as 15.3 µM in [2] and 7 µM in [12]. The Papp in [3] was determined as 9.1 ×10⁻⁶ cm/s. Further, the Stability is 0.015 nmol/min/million cells in data set [4]; 0.011 nmol/min/mg in data set [19]; 0.008 nmol/min/mg in data set [20]; 0.013 nmol/min/mg in [21]; 0.006 nmol/min/million cells in [22]; 0.015 nmol/min/million cells in data set [23]. Further, the Tmax (in general, the time from dosing to the highest level) came out at 1 h in data set [5] and 1.5 h in data set [13]. Moreover, the half-life (usually the time needed for the level to fall by half in the phase considered) in data set [6] is 2.6 h; in data set [14] it was 4 h. The MRT (in general, the average time that molecules of a dose stay in the body) came to 3.3 h in data set [7] and 3.4 h in data set [15]. For the same compound, the results for the clearance in data set [8] and in data set [16] were 4.4 mL/min/kg and 5.4 mL/min/kg, respectively. The Vd in data set [9] turned out to be 0.9 L/kg; in data set [17] it was 1.1 L/kg. The results for the AUC(0-t) in data set [10] and in data set [18] were 75.5 µM·h and 45.4 µM·h, respectively.

For the compound `CCNC(=O)c1cn2ncnc(Nc3cc(C(=O)NOC)ccc3C)c2c1C`, the Papp in data set [3] worked out at 0.5 ×10⁻⁶ cm/s.

Values taken from ChEMBL document CHEMBL1250528 (J Med Chem, 2010).
